Measurements reported in PubChem BioAssay AID651787 (The Scripps Research Institute Molecular Screening Center, 2012).
About 1,200 (50%) of roughly 2,400 compounds were called active. So high a share suggests a set chosen from earlier hits. A selection follows. Unmarked numbers belong to inactive results.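 How the source made its calls: active means activation above the run cutoff, the mean activation over all tested wells plus 3 SD (cut at about 12% in these data); inactive means the rest.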

assay: calcium rise in parental Ga16 cells – cell-based, fluorescence, CHO-Ga16 parental line, counter-screen for hTAAR1 agonist project (AID 651787); conditions: Fluo-8 calcium fluorescence, at 3 µM, stronger effect = higher value, normalized to maximal ATP response, DMSO zero;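 further: 0% = DMSO wells and 100% = maximal ATP response on the peak over basal ratio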
How it was run: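 Test system: Parental CHO cells stably overexpressing Gα16, lacking hTAAR1 | Input: 750 cells in each well | Compound dosing: One dose of 3 µM (nominal) | Timing: 17-24 h seeding, dye 75 min 37 °C, 30 min RT | Measured by: Fluo-8 calcium-dye fluorescence | Read-out basis: % activation from peak-to-basal fluorescence ratio, DMSO to ATP scale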

| SMILES | activation |
| --- | --- |
| O=C(CSc1nc(-c2ccco2)cc(C(F)(F)F)n1)NCc1cccs1 | 0.35% |
| Nc1nonc1-n1nnc(C(=O)N/N=C/c2ccc(Cl)cc2)c1-c1ccc2c(c1)OCO2 | 92.4% (active) |
| CCCn1c(O)c(CN2CCCC(C)C2)c(C)c(C#N)c1=O (stereo not drawn) | 4.14% |
| O=C1CCCN2N=C(SCC(=O)Nc3ccc(Br)cc3)SC2=N1 | 8.82% |
| CCc1ccc(-c2nn(-c3ccccc3)cc2CSC(=N)N)cc1 | 26.4% (active) |
| CCCCC(=O)NNC(=S)NC(=O)C(c1ccccc1)c1ccccc1 | 119% (active) |
| CCCCCc1c(-c2cccc(Br)c2)ncn1CCc1ccccc1OC | 10.8% |
| S=C(NCCc1ccccc1)N1CCn2cccc2C1c1ccncc1 (stereo not drawn) | 12.7% (active) |
| Cc1ccn2c(=O)c(C(=O)NCCC3=CCCCC3)c(O)nc2c1 | 4.2% |
| CCCC1CCC(=NNC(=S)NCCc2ccccc2)CC1 (stereo not drawn) | 14.1% (active) |
| Nc1c(C(=O)c2cccs2)sc2nsc(SCCN3CCCCC3)c12 | 72.3% (active) |
| NC(=O)C1=C[C@H](c2csc3ccccc23)C[C@H](OCc2ccc(CO)cc2)O1 | 33.4% (active) |
| N#Cc1ccc(OCCCN2CCC(C(O)(c3ccccc3)c3ccccc3)CC2)c(F)c1 | 21.1% (active) |
| O=C(CCCN=C1NS(=O)(=O)c2ccccc21)OCC(=O)c1ccc(F)c(F)c1 | 51.3% (active) |
| CC(Oc1ccc2ccccc2c1)C(=O)NNC(=S)NC(=O)c1ccco1 (stereo not drawn) | 75.1% (active) |
| Cc1ccccc1-c1nc(CS(=O)(=O)CC(=O)N2CCc3ccccc3C2)c(C)o1 | 5.05% |
| COc1cc(OC)c(-n2cc(-c3ccc(Cl)cc3)[nH]c2=O)cc1Cl | 74.4% (active) |
| COC(=O)c1[nH]c2cccc(C)c2c1NC(=O)CN1CCCc2ccccc21 | 11.5% |
| c1ccc2c(c1)OCC(CNc1ncnc3nc[nH]c13)O2 (stereo not drawn) | 170% (active) |
| O=C(/C=C/[C@H]1O[C@@H](n2cnc3c(NC(=O)c4ccccc4)ncnc32)[C@H](O)[C@@H]1O)NCc1ccccc1 | 0.21% |
| CC(C)(C)CC(=O)Nc1nc(C(N)Cc2ccc(C(F)(F)F)cc2)cs1 (stereo not drawn) | 79.7% (active) |
| Nc1c(NCCc2ccccc2)c2ccccc2oc1=O | 6.54% |
| Cc1ccc(S(=O)(=O)N(CC(=O)N2CCc3ccccc3C2)c2cccc(Cl)c2)cc1 | -0.38% |
| Cc1cc(=O)oc2c(C)c(OCC(=O)NCCN3CCOCC3)ccc12 | 4.41% |

| SMILES | activation |
| --- | --- |
| COc1ccc(CC(N)c2csc(NC(=O)Cc3ccccc3)n2)cc1 (stereo not drawn) | 15.8% (active) |
| CCc1c(-c2ccccc2OC)ncn1CCc1ccccc1OC | 5.18% |
| CCC(C(=O)Nc1ccc(C(C)C)cc1)c1ccccc1 (stereo not drawn) | 75.1% (active) |
| Cc1ccccc1NC(=S)NC(=O)Cc1ccc(Cl)cc1 | 41.1% (active) |
| CC(=O)Oc1ccc(Cn2c(C)c(C(=O)NCc3ccc(C#N)cc3)sc2=O)cc1 | 66.2% (active) |
| O=C(CNC(=O)c1ccccc1F)OCC(=O)c1c[nH]c2ccccc12 | 2.13% |
| COc1cc(OC)cc(C(=O)N[C@H](C(=O)OCC(=O)NC(C)c2ccccc2)C(C)C)c1 (stereo partly drawn) | 24.2% (active) |
| CC(=O)Nc1ccccc1Sc1ccc2c3c(cccc13)C(=O)N(c1ccc(C)cc1)C2=O | 0.61% |
| O=Cc1c(NCCc2cccc(F)c2)c2ccccc2[nH]c1=O | 2.77% |
| S=C(Nc1ccc(Br)cc1)NC1CCN(Cc2ccccc2)CC1 | 22.9% (active) |
| CCCSc1nc2c(c(=O)n(C)c(=O)n2C)n1Cc1ccc(C)cc1 | 34.2% (active) |
| CCCc1ccc(OCC(=O)NNC(=S)NC(=O)c2ccco2)cc1 | 64.1% (active) |
| O=C(Nc1ccccc1)Nc1nnc(COc2ccccc2F)s1 | 8.56% |
| O=C(Nc1ccc(F)cc1)Nc1nnc([C@H]2C[C@H](O)[C@@H](CO)O2)s1 | 4.42% |
| COc1ccc(NC(=O)C(=O)NCC(c2ccco2)N2CCc3ccccc3C2)cc1 (stereo not drawn) | 0.06% |
| O=C(NCCc1ccccc1)/C(=C\c1ccc([N+](=O)[O-])cc1)NC(=O)c1ccccc1 | 2.11% |
| Fc1ccc(NC(=S)N2CCc3[nH]c4ccccc4c3C2)cc1 | 11.5% (active) |
| COCCCn1c(Cc2csc(Nc3cccc(Cl)c3)n2)nnc1SCC(=O)OC1CCCCC1 | 3.91% |
| COc1ccc(C(=O)CN2C(=O)NC(C)(c3ccc(C)cc3)C2=O)cc1OC (stereo not drawn) | 20.1% (active) |
| CC(Oc1ccc(Cl)cc1)C(=O)OCC(=O)Nc1ncc(Cl)cc1Cl (stereo not drawn) | 14.9% (active) |
| COc1ccc(C(=O)NC(=S)NNC(=O)c2c(-c3ccccc3)noc2C)cc1 | 68.8% (active) |
| O=c1cnnc(Nc2ccccc2)[nH]1 | 4.92% |
| c1ccc(Nc2nc(N3CCOCC3)c3ccccc3n2)cc1 | 14.2% (active) |
| CCOC(=O)Cc1csc(NC(=O)Nc2ccccc2)n1 | 10.9% |
